Laboratory results published in ChEMBL document CHEMBL4311941, “Development of Multifunctional Histone Deacetylase 6 Degraders with Potent Antimyeloma Activity” (J Med Chem, 2019).
Active and inactive are the calls of the source. The calls are words filed in the database; no cut-off is given here.

Legend:
[1] = target: T1, Protein cereblon/Protein deacetylase HDAC6 (Homo sapiens, UniProt Q9UBN7+Q96SW2); experiment: Protac activity at CRBN/HDAC6 in human MM1S cells assessed as induction of alpha tubulin acetylation at 100 nM measured after 6 hrs in presence of proteasome inhibitor bortezomib by Western blot analysis; assay type: cell-based
Target sequence in this assay (Q96SW2 whole entry, looked up, one chain of several): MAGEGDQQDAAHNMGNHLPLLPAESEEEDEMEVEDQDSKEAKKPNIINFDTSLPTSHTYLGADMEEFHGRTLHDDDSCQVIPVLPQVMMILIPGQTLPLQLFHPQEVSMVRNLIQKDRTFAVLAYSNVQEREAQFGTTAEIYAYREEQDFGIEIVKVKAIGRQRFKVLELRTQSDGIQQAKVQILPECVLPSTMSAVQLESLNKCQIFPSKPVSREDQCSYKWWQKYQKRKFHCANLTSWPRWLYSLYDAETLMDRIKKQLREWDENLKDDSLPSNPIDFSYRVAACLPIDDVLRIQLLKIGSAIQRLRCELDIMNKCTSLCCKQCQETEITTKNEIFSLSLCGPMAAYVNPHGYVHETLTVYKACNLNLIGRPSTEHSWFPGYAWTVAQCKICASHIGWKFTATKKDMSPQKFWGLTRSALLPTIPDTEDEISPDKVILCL

[2] = target: Histone deacetylase (Homo sapiens) (UniProt Q13547+O15379+Q9UBN7+Q92769+Q9UQL6+Q8WUI4+Q9BY41+Q96DB2+P56524+Q9UKV0+Q969S8); conditions: at 100 nM
Histone deacetylase 8 = target: T2, Histone deacetylase 8 (Homo sapiens, UniProt Q9BY41); experiment: Inhibition of human N-terminal tagged human HDAC8 expressed in HEK293T/17 using Boc-[TFA-Lys]-AMC as substrate preincubated for 10 mins followed by substrate addition and measured after 60 mins by fluorescence assay
T2 sequence (Q9BY41 whole entry): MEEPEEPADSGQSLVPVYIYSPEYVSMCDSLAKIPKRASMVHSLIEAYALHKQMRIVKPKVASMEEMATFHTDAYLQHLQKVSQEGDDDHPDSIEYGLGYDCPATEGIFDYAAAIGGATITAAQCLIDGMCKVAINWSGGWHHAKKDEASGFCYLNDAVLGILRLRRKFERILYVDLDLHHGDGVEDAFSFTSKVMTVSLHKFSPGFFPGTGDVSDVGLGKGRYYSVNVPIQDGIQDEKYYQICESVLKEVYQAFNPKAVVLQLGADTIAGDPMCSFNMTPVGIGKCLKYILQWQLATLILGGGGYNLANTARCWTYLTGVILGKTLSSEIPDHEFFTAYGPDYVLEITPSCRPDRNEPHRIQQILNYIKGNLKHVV

[3] = target: Protein cereblon/Histone deacetylase 1 (Homo sapiens) (UniProt Q13547+Q96SW2); experiment: Protac activity at CRBN/HDAC1 in human MM1S cells assessed as HDAC1 degradation measured after 6 hrs by Western blot analysis; assay type: cell-based
Chain of Protein cereblon/Histone deacetylase 1 (Homo sapiens) (Q13547 whole entry, looked up): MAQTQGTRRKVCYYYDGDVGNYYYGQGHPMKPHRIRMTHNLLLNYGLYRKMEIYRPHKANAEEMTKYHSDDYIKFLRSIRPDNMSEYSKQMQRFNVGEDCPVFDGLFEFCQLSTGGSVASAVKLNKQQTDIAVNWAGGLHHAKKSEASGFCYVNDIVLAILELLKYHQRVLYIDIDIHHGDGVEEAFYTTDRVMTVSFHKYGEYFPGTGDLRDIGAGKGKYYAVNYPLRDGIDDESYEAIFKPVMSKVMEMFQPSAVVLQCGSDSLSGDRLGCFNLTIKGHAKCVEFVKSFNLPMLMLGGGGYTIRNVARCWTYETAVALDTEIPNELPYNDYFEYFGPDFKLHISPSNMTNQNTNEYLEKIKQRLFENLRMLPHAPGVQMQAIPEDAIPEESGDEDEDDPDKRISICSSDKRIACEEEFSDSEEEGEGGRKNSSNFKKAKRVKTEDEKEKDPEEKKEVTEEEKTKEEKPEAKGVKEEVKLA
Chain of Protein cereblon/Histone deacetylase 1 (Homo sapiens) (Q96SW2 whole entry, looked up): as the sequence (Q96SW2 whole entry, looked up, one chain of several) above

[4] = target: T1, Protein cereblon/Protein deacetylase HDAC6; experiment: Protac activity at CRBN/HDAC6 in human Jurkat cells assessed as HDAC6 degradation at 10 to 100 nM incubated for 6 hrs by Western blot analysis; assay type: cell-based
Target sequence in this assay (Q96SW2 whole entry, looked up, one chain of several): as above

[5] = target: T3, Protein deacetylase HDAC6 (Homo sapiens, UniProt Q9UBN7); experiment: Inhibition of human N-terminal tagged human HDAC6 expressed in HEK293T/17 using Ac-Gly-Ala-[Ac-Lys]-AMC as substrate preincubated for 10 mins followed by substrate addition and measured after 15 mins by fluorescence assay
T3 sequence (Q9UBN7 whole entry): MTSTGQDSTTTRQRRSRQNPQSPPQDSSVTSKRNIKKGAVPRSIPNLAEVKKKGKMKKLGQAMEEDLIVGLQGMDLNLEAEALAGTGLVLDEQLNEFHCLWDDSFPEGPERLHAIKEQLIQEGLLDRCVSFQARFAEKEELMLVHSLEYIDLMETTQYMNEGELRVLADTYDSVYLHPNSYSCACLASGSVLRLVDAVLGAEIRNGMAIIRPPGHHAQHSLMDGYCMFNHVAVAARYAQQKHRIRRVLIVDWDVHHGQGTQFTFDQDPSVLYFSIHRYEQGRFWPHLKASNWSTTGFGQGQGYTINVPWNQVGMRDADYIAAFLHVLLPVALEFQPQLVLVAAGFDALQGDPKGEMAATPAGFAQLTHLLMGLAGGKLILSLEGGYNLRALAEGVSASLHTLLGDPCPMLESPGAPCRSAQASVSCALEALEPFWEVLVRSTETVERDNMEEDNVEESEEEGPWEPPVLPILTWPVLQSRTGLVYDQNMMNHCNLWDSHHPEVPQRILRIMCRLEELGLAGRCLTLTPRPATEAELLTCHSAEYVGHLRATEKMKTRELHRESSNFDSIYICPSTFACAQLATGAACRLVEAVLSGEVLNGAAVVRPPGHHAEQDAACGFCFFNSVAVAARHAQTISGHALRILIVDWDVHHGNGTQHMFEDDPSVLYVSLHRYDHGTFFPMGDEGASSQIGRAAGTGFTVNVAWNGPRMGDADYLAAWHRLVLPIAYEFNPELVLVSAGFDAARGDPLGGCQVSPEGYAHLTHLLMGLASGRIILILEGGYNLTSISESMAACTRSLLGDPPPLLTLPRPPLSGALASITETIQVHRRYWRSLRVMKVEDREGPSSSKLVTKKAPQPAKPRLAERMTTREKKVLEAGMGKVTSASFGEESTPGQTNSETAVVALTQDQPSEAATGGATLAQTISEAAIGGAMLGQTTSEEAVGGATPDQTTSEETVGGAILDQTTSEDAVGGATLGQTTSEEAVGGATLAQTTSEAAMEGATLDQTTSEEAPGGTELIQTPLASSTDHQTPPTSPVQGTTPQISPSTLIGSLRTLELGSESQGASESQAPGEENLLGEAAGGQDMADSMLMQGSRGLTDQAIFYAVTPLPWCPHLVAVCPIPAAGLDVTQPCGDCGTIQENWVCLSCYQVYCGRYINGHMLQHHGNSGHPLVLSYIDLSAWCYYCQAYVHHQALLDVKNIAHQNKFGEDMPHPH

[6] = target: Protein cereblon/Histone deacetylase 4 (Homo sapiens) (UniProt P56524+Q96SW2); experiment: Protac activity at CRBN/HDAC4 in human MM1S cells assessed as HDAC4 degradation at 100 nM measured after 6 hrs in presence of proteasome inhibitor bortezomib by Western blot analysis; assay type: cell-based
Chain of Protein cereblon/Histone deacetylase 4 (Homo sapiens) (P56524 whole entry, looked up): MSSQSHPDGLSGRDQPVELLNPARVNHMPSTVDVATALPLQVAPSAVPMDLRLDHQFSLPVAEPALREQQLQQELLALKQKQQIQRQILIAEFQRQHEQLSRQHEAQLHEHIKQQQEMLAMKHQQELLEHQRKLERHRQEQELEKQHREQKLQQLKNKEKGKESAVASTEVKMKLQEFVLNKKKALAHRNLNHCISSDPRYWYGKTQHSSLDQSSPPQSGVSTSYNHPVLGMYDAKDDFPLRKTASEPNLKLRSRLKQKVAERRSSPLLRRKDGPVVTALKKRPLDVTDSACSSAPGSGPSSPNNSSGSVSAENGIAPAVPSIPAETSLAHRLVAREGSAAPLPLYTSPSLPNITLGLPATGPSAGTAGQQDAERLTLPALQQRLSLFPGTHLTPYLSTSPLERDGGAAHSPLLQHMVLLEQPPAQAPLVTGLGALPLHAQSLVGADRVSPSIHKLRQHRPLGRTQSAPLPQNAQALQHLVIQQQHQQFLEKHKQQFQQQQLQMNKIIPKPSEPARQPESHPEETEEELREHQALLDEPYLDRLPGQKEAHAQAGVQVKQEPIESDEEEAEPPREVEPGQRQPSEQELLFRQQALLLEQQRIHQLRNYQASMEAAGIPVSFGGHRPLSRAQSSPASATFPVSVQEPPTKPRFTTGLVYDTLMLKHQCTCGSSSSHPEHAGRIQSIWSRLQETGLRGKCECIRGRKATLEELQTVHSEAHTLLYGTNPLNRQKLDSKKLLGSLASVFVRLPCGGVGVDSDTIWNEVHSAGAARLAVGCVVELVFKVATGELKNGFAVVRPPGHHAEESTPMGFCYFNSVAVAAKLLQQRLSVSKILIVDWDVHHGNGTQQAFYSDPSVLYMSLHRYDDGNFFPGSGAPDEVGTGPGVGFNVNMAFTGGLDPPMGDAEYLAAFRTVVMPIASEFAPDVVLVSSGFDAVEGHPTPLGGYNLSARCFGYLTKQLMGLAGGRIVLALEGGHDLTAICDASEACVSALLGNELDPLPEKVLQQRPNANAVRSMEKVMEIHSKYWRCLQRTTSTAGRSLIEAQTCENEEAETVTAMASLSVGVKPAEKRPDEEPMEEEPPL
Chain of Protein cereblon/Histone deacetylase 4 (Homo sapiens) (Q96SW2 whole entry, looked up): as the sequence (Q96SW2 whole entry, looked up, one chain of several) above

[7] = target: T1, Protein cereblon/Protein deacetylase HDAC6; experiment: Protac activity at CRBN/HDAC6 in human MM1S cells assessed as HDAC6 degradation at 3 to 30 nM measured after 6 hrs by Western blot analysis; assay type: cell-based
Target sequence in this assay (Q96SW2 whole entry, looked up, one chain of several): as above

MM1.S = experiment: Antiproliferative activity against human MM1S cells assessed as reduction in cell viability measured after 72 hrs by resazurin dye based assay; assay type: functional
Outline: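 MM1S cells seeded at 1 × 10^4 per well, left overnight, then given compound or DMSO vehicle (added as 5× dosing medium) for 72 h at 37 °C, 5% CO2. Resazurin added (10× solution, 1 mg/mL), then incubated overnight at 37 °C. OD read at 570 and 600 nm. Viability is relative to vehicle, n = 3. Curves fitted as [inhibitor] vs response (three parameters); test range 0.3 nM–3 μM.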

[8] = target: T1, Protein cereblon/Protein deacetylase HDAC6; experiment: Protac activity at CRBN/HDAC6 in human MM1S cells assessed as HDAC6 degradation measured after 6 hrs by ELISA; assay type: cell-based
Outline: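 In-cell ELISA: MM1S cells (5 × 10^4 per well) seeded overnight, treated 6 h (dosed as 5× medium; 0.1 nM–1 μM or 10/100 nM). Fixed in 8% formaldehyde/TBS, permeabilized with 0.1% Triton X, peroxidase quenched with 1% H2O2, blocked in 5% BSA. Anti-HDAC6 rabbit mAb (1:1000, 2 h) then HRP secondary; TMB read as OD450 − OD570. Background wells lacked primary antibody. Signal normalized to Janus Green and to DMSO wells, n = 3. DC50/Dmax from three-parameter fit.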
Target sequence in this assay (Q96SW2 whole entry, one chain of several): as the sequence (Q96SW2 whole entry, looked up, one chain of several) above

With `CCCCN(Cc1ccc(C(=O)NO)cc1)C(=O)Nc1ccc(OCCCCCn2cc(CNc3cccc4c3C(=O)N(C3CCC(=O)NC3=O)C4=O)nn2)cc1` (stereo not given) the Activity [1] was “inactive”, the inhibition [2] was “inactive” and the IC50 (Histone deacetylase 8) was 300 to 30000 nM. For the same molecule, the Activity [3] was “inactive”, the Activity [4] was “Active” and the IC50 [5] was 8.7 nM. For the same molecule, the Activity [6] was “inactive”, the Activity [7] was “Active” and the EC50 (MM1.S) was 74.9 nM. It also gave a DC50 [8] of 1.64 nM.
